# Data reported in ChEMBL document CHEMBL1126323, “Inhibitors of protein kinase C. 2. Substituted bisindolylmaleimides with improved potency and selectivity” (J Med Chem, 1992).
# What was measured:
# [1] = Inhibition of c-AMP dependent protein kinase A (PKA) in bovine heart
# Method in brief: (§1)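 Kinase assay on PKA isolated from bovine heart, run by a method described earlier. Each data point was done in triplicate. IC50 values are the mean of at least two independent assays.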
# Protein kinase C (PKC) = assay: Inhibition of protein kinase C (PKC) in rat brain; format: tissue-based
# Method in brief: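 PKC from rat brain was assayed by a method described earlier. Each data point was done in triplicate. IC50 is the mean of at least two independent determinations.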
# [2] = Inhibition of protein kinase A (PKA) in bovine heart; method in brief: as §1
Compound,IC50 [1] [µM],IC50 (Protein kinase C (PKC)) [µM],IC50 [2] [µM]
Cn1cc(C2=C(c3cn(CCSC(=N)N)c4ccccc34)C(=O)NC2=O)c2ccccc21,–,0.041,12.1
Cn1cc(C2=C(c3cn(CCO)c4ccccc34)C(=O)NC2=O)c2ccccc21,22.1,0.34,–
CN(C)CCCn1cc(C2=C(c3cn(C)c4ccccc34)C(=O)NC2=O)c2ccccc21,25.6,0.045,–
Cn1cc(C2=C(c3cn(CCCCSC(=N)N)c4ccccc34)C(=O)NC2=O)c2ccccc21,–,0.028,2.7
Cn1cc(C2=C(c3cn(CCCCCSC(=N)N)c4ccccc34)C(=O)NC2=O)c2ccccc21,–,0.047,4.6
Cn1cc(C2=C(c3cn(CCC/N=C(\N)N[N+](=O)[O-])c4ccccc34)C(=O)NC2=O)c2ccccc21,–,0.026,4.9
Cn1cc(C2=C(c3cn(CCC[N+](C)(C)C)c4ccccc34)C(=O)NC2=O)c2ccccc21,64.5,0.093,–
Cn1cc(C2=C(c3cn(CCCSC(=N)N)c4ccccc34)C(=O)NC2=O)c2ccccc21 [BISINDOLYLMALEIMIDE IX],–,0.01,0.9

# Further molecules by falling IC50 [1], results first:
IC50 [1] [µM],IC50 (Protein kinase C (PKC)) [µM],IC50 [2] [µM],Compound
21.3,0.28,–,Cn1cc(C2=C(c3cn(CCCCCO)c4ccccc34)C(=O)NC2=O)c2ccccc21
18.4,0.17,–,Cn1cc(C2=C(c3cn(CCCCO)c4ccccc34)C(=O)NC2=O)c2ccccc21
14.2,0.13,–,Cn1cc(C2=C(c3cn(CCCO)c4ccccc34)C(=O)NC2=O)c2ccccc21
11.9,0.035,–,CNCCCn1cc(C2=C(c3cn(C)c4ccccc34)C(=O)NC2=O)c2ccccc21
10.4,0.076,–,Cn1cc(C2=C(c3cn(CCCCCN)c4ccccc34)C(=O)NC2=O)c2ccccc21
9.3,0.055,–,Cn1cc(C2=C(c3cn(CCCCN)c4ccccc34)C(=O)NC2=O)c2ccccc21
8.9,0.064,–,Cn1cc(C2=C(c3cn(CCN)c4ccccc34)C(=O)NC2=O)c2ccccc21
7.4,0.031,–,Cn1cc(C2=C(c3cn(CCCCC(=N)N)c4ccccc34)C(=O)NC2=O)c2ccccc21
5.2,0.075,–,Cn1cc(C2=C(c3cn(CCCN)c4ccccc34)C(=O)NC2=O)c2ccccc21
2.9,0.019,–,Cn1cc(C2=C(c3cn(CCCN=C(N)N)c4ccccc34)C(=O)NC2=O)c2ccccc21
